Experimental data taken from ChEMBL document CHEMBL1136701, “Design, synthesis and biological activity of beta-carboline-based type-5 phosphodiesterase inhibitors” (Bioorg Med Chem Lett, 2003).

Assays:
[1] = target: Dual 3',5'-cyclic-AMP and -GMP phosphodiesterase 11A (Homo sapiens, UniProt Q9HCR9); experiment: Inhibitory activity against phosphodiesterase 11 (PDE11) obtained from recombinant Sf9 expression
Summary of the method: (§1)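 Scintillation proximity assay: fixed enzyme amount with varying inhibitor concentrations; substrate cGMP (3:1 unlabelled to [³H]-labelled) at about 1/3 Km, so that IC50 ≈ Ki. Buffer 20 mM Tris–HCl pH 7.4, 5 mM MgCl2, BSA. Reactions started with enzyme, run 30–60 min at 30 °C, stopped with yttrium silicate SPA beads. Counts converted to % of uninhibited control; IC50 from curve fit.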

[2] = target: T1, cGMP-specific 3',5'-cyclic phosphodiesterase (Homo sapiens, UniProt O76074); experiment: Inhibitory activity against phosphodiesterase 5 (PDE5) obtained from human corpus cavernosum tissue; summary of the method: as §1
[3] = target: T1, cGMP-specific 3',5'-cyclic phosphodiesterase; experiment: Selectivity ratio of the compound against PDE6 to that of PED5
[4] = Relative inhibition of PDE11 and PDE5
Phosphodiesterase 6 = experiment: Inhibitory activity against phosphodiesterase 6 (PDE6) obtained from canine or bovine retina; format: protein assay; summary of the method: as §1
[5] = Relative inhibitoin of PDE11 and PDE5

Chain of Dual 3',5'-cyclic-AMP and -GMP phosphodiesterase 11A (Q9HCR9 whole entry): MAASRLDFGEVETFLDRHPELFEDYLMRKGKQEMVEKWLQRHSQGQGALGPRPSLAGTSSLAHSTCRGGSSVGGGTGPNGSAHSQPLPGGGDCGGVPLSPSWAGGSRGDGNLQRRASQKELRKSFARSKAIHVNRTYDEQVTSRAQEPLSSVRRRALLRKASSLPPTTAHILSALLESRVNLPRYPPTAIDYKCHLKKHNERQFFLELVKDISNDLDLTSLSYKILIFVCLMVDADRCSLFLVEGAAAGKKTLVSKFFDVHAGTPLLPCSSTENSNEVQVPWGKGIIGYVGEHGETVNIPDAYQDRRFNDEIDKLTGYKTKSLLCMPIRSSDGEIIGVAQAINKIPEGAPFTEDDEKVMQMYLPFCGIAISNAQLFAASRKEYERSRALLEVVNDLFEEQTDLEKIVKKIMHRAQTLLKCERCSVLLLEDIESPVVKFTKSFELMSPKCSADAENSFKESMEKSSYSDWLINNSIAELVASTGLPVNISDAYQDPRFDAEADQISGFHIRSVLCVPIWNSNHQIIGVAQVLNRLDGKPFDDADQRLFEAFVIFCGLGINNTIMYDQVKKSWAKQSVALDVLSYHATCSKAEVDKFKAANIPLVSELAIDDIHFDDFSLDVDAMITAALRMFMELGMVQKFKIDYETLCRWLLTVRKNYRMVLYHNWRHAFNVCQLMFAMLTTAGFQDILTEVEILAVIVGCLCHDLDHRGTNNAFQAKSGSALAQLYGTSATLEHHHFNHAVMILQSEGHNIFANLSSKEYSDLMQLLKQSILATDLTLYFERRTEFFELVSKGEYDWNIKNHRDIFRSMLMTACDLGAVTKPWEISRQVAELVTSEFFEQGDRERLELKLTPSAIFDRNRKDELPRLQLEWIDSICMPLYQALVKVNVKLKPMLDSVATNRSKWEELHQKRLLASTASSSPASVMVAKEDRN

| Compound | IC50 [1] | IC50 [2] | Selectivity ratio [3] | Selectivity ratio [4] | IC50 (Phosphodiesterase 6) | Selectivity ratio [5] |
| --- | --- | --- | --- | --- | --- | --- |
| COc1ccc([C@@H]2c3[nH]c4ccccc4c3C[C@@H]3C(=O)N([C@@H]4CCN(Cc5ccccc5)C4)CC(=O)N23)cc1OC | 1000 nM | > 1000 nM | – | – | – | – |
| CN(C)CCN1CC(=O)N2[C@H](c3ccc4c(c3)OCO4)c3[nH]c4ccccc4c3C[C@@H]2C1=O | 53 nM | 134 nM | – | – | 8224 nM | – |
| O=C1[C@H]2Cc3c([nH]c4ccccc34)[C@@H](c3ccc4c(c3)OCO4)N2C(=O)CN1[C@@H]1CCN(CCC2CC2)C1 | 43 nM | 15.7 nM | 169 | 2.7 | 2660 nM | – |
| CCCN1CC[C@@H](N2CC(=O)N3[C@H](c4ccc5c(c4)OCO5)c4[nH]c5ccccc5c4C[C@@H]3C2=O)C1 | – | 57 nM | > 175 | – | > 10000 nM | – |
| CN(C)CC(=O)CN1CC[C@@H](N2CC(=O)N3[C@H](c4ccc5c(c4)OCO5)c4[nH]c5ccccc5c4C[C@@H]3C2=O)C1 | 48 nM | 19.8 nM | – | 2.4 | – | – |
| O=C1[C@H]2Cc3c([nH]c4ccccc34)[C@@H](c3ccc4c(c3)OCO4)N2C(=O)CN1[C@@H]1CCN(Cc2ccccc2)C1 | 5.5 nM | – | – | – | 249 nM | – |
| COc1cccc([C@@H]2c3[nH]c4ccccc4c3C[C@@H]3C(=O)N([C@@H]4CCN(Cc5ccccc5)C4)CC(=O)N23)c1 (stereo in doubt; form 2) [listing 1 of 2 here] | 11.8 nM | 15.6 nM | – | – | – | – |
| COc1cccc([C@@H]2c3[nH]c4ccccc4c3C[C@@H]3C(=O)N([C@@H]4CCN(Cc5ccccc5)C4)CC(=O)N23)c1 (stereo in doubt; form 2) [listing 2 of 2 here] | – | – | – | – | – | 0.8 |
| O=C1[C@H]2Cc3c([nH]c4ccccc34)[C@@H](c3ccc4c(c3)OCO4)N2C(=O)CN1CCN1CCOCC1 | – | 56 nM | – | – | 2966 nM | – |
| Cn1ccnc1CCN1CC[C@@H](N2CC(=O)N3[C@H](c4ccc5c(c4)OCO5)c4[nH]c5ccccc5c4C[C@@H]3C2=O)C1 (stereo in doubt; form 1) [listing 1 of 2 here] | – | – | 640 | 2.6 | – | – |
| O=C1[C@H]2Cc3c([nH]c4ccccc34)[C@@H](c3ccc4c(c3)OCO4)N2C(=O)CN1C1CCN(Cc2ccccc2)CC1 | – | 26 nM | – | – | 1619 nM | – |
| O=C1[C@H]2Cc3c([nH]c4ccccc34)[C@@H](c3ccc4c(c3)OCO4)N2C(=O)CN1[C@H]1CCN(Cc2ccccc2)C1 | 85 nM | – | – | – | – | – |
| Cn1ccnc1CCN1CC[C@@H](N2CC(=O)N3[C@H](c4ccc5c(c4)OCO5)c4[nH]c5ccccc5c4C[C@@H]3C2=O)C1 (stereo in doubt; form 2) [listing 2 of 2 here] | – | – | 173 | 2 | – | – |
| COc1ccc([C@@H]2c3[nH]c4ccccc4c3C[C@@H]3C(=O)N([C@@H]4CCN(Cc5ccccc5)C4)CC(=O)N23)cc1C | 71 nM | 132 nM | – | – | – | 0.5 |
| O=C1[C@H]2Cc3c([nH]c4ccccc34)[C@@H](c3ccc(O)nc3)N2C(=O)CN1[C@@H]1CCN(Cc2ccccc2)C1 | 39 nM | 127 nM | – | – | – | 0.3 |
| COc1cccc([C@@H]2c3[nH]c4ccccc4c3C[C@@H]3C(=O)N([C@@H]4CCN(Cc5ccccc5)C4)CC(=O)N23)c1 (stereo in doubt; form 1) [listing 1 of 2 here] | 44 nM | 28.6 nM | – | – | – | – |
| O=C1[C@H]2Cc3c([nH]c4ccccc34)[C@@H](c3ccc4c(c3)OCO4)N2C(=O)CN1C1CN(Cc2ccccc2)C1 | 950 nM | 164 nM | – | – | – | – |
| COc1cccc([C@@H]2c3[nH]c4ccccc4c3C[C@@H]3C(=O)N([C@@H]4CCN(Cc5ccccc5)C4)CC(=O)N23)c1 (stereo in doubt; form 1) [listing 2 of 2 here] | – | – | – | – | – | 1.5 |

Further lines, results first:

| IC50 [1] | IC50 [2] | Selectivity ratio [3] | Selectivity ratio [4] | IC50 (Phosphodiesterase 6) | Selectivity ratio [5] | Compound |
| --- | --- | --- | --- | --- | --- | --- |
| 22 nM | 7.1 nM | 188 | 3 | 1340 nM | – | COCCCN1CC[C@@H](N2CC(=O)N3[C@H](c4ccc5c(c4)OCO5)c4[nH]c5ccccc5c4C[C@@H]3C2=O)C1 |
| 4.7 nM | 2.5 nM | 316 | 1.9 | 807 nM | – | CN(C)C(=O)CCN1CC[C@@H](N2CC(=O)N3[C@H](c4ccc5c(c4)OCO5)c4[nH]c5ccccc5c4C[C@@H]3C2=O)C1 |
| 4.7 nM | 4 nM | 211 | 1.2 | 846 nM | – | O=C(CCN1CC[C@@H](N2CC(=O)N3[C@H](c4ccc5c(c4)OCO5)c4[nH]c5ccccc5c4C[C@@H]3C2=O)C1)N1CCC1 |
| 2.01 nM | 1.5 nM | 153 | 1.4 | 226 nM | – | O=C1[C@H]2Cc3c([nH]c4ccccc34)[C@@H](c3ccc4c(c3)OCO4)N2C(=O)CN1[C@@H]1CCN(CCc2ccccn2)C1 |
| 1.4 nM | 0.7 nM | – | – | 125 nM | – | Cn1ccnc1CCN1CC[C@@H](N2CC(=O)N3[C@H](c4ccc5c(c4)OCO5)c4[nH]c5ccccc5c4C[C@@H]3C2=O)C1 (stereo in doubt; form 2) [listing 1 of 2 here] |
| 4.2 nM | 2 nM | 181 | 2.1 | 358 nM | – | O=C1[C@H]2Cc3c([nH]c4ccccc34)[C@@H](c3ccc4c(c3)OCO4)N2C(=O)CN1[C@@H]1CCN(CCc2cnccn2)C1 |
| 3.5 nM | 1.2 nM | 300 | 2.9 | 357 nM | – | O=C1[C@H]2Cc3c([nH]c4ccccc34)[C@@H](c3ccc4c(c3)OCO4)N2C(=O)CN1[C@@H]1CCN(CCc2ncc[nH]2)C1 |
| 6.7 nM | 2.7 nM | – | – | – | 2.5 | COc1ccc([C@@H]2c3[nH]c4ccccc4c3C[C@@H]3C(=O)N([C@@H]4CCN(Cc5ccccc5)C4)CC(=O)N23)cc1 |
| 31 nM | 13.2 nM | 134 | 2.3 | 1770 nM | – | CCCCCN1CC[C@@H](N2CC(=O)N3[C@H](c4ccc5c(c4)OCO5)c4[nH]c5ccccc5c4C[C@@H]3C2=O)C1 |
| – | 4 nM | – | 3 | – | – | C=CCCN1CC[C@@H](N2CC(=O)N3[C@H](c4ccc5c(c4)OCO5)c4[nH]c5ccccc5c4C[C@@H]3C2=O)C1 |
| 2.4 nM | 1.9 nM | 144 | 1.3 | 271 nM | – | O=C1[C@H]2Cc3c([nH]c4ccccc34)[C@@H](c3ccc4c(c3)OCO4)N2C(=O)CN1[C@@H]1CCN(CCc2cccnc2)C1 |
| 2.2 nM | 0.8 nM | – | – | 494 nM | – | Cn1ccnc1CCN1CC[C@@H](N2CC(=O)N3[C@H](c4ccc5c(c4)OCO5)c4[nH]c5ccccc5c4C[C@@H]3C2=O)C1 (stereo in doubt; form 1) [listing 2 of 2 here] |
| 6.5 nM | 12.8 nM | – | – | – | 0.5 | Cc1ccc([C@@H]2c3[nH]c4ccccc4c3C[C@@H]3C(=O)N([C@@H]4CCN(Cc5ccccc5)C4)CC(=O)N23)cc1 |
| 48 nM | 8.4 nM | 189 | 5.7 | 1601 nM | – | NC(=O)CCN1CC[C@@H](N2CC(=O)N3[C@H](c4ccc5c(c4)OCO5)c4[nH]c5ccccc5c4C[C@@H]3C2=O)C1 |
| 4.3 nM | 3.6 nM | 172 | 1.2 | 620 nM | – | CCNC(=O)CCN1CC[C@@H](N2CC(=O)N3[C@H](c4ccc5c(c4)OCO5)c4[nH]c5ccccc5c4C[C@@H]3C2=O)C1 |
